# Measurements from ChEMBL document CHEMBL3585281, “Antibacterial Labdane Diterpenoids from Vitex vestita” (2015).
# Legend:
# Assay type in all cases: functional
# Enterococcus faecium [1] = assay: Antibacterial activity against Enterococcus faecium N490 after 18 hrs by agar dilution method; conditions: N490, 18 h
# Method in brief: (§1)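 Agar-dilution MIC against Gram-positive strains. Compounds in DMSO, geometric dilutions giving final 100−0.75 mg/L in Mueller Hinton agar. Strains grown 18 h at 37 °C in trypticase soy broth, diluted in sterile water, spotted by Steers inoculator (about 1000 UFC/spot). Plates incubated 18 h at 37 °C; DMSO blank; ofloxacin positive control. MIC = lowest concentration with no visible growth.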
# Enterococcus gallinarum [2] = assay: Antibacterial activity against Enterococcus gallinarum N492 after 18 hrs by agar dilution method; conditions: N492, 18 h; method in brief: as §1
# Staphylococcus aureus [3] = assay: Antibacterial activity against Staphylococcus aureus CIP 7625 after 18 hrs by agar dilution method; conditions: CIP 7625, 18 h; method in brief: as §1
# Staphylococcus aureus [4] = assay: Antibacterial activity against Staphylococcus aureus CIP 53154 after 18 hrs by agar dilution method; conditions: CIP 53154, 18 h; method in brief: as §1
# Bacillus cereus [5] = assay: Antibacterial activity against Bacillus cereus N190 after 18 hrs by agar dilution method; conditions: N190, 18 h; method in brief: as §1
# Listeria monocytogenes [6] = assay: Antibacterial activity against Listeria monocytogenes N783 after 18 hrs by agar dilution method; conditions: N783, 18 h; method in brief: as §1
# Bacillus cereus [7] = assay: Antibacterial activity against Bacillus cereus N349 after 18 hrs by agar dilution method; conditions: N349, 18 h; method in brief: as §1
# Listeria monocytogenes [8] = assay: Antibacterial activity against Listeria monocytogenes N851 after 18 hrs by agar dilution method; conditions: N851, 18 h; method in brief: as §1
# Listeria monocytogenes [9] = assay: Antibacterial activity against Listeria monocytogenes CIP 103575 after 18 hrs by agar dilution method; conditions: CIP 103575, 18 h; method in brief: as §1
# Enterococcus gallinarum [10] = assay: Antibacterial activity against Enterococcus gallinarum CIP 105985 after 18 hrs by agar dilution method; conditions: CIP 105985, 18 h; method in brief: as §1
# [11] = tested on: Staphylococcus saprophyticus; assay: Antibacterial activity against Staphylococcus saprophyticus CIP 76125 after 18 hrs by agar dilution method; conditions: CIP 76125, 18 h; method in brief: as §1
# Enterococcus faecalis [12] = assay: Antibacterial activity against Enterococcus faecalis N518 after 18 hrs by agar dilution method; conditions: N518, 18 h; method in brief: as §1
# Bacillus spizizenii = assay: Antibacterial activity against Bacillus subtilis ATCC 6633 after 18 hrs by agar dilution method; conditions: ATCC 6633, 18 h; method in brief: as §1
# Bacillus cereus [13] = assay: Antibacterial activity against Bacillus cereus N258 after 18 hrs by agar dilution method; conditions: N258, 18 h; method in brief: as §1
# Enterococcus hirae = assay: Antibacterial activity against Enterococcus hirae CIP 5855 after 18 hrs by agar dilution method; conditions: CIP 5855, 18 h; method in brief: as §1
# Mammaliicoccus sciuri = assay: Antibacterial activity against Staphylococcus sciuri N993 after 18 hrs by agar dilution method; conditions: N993, 18 h; method in brief: as §1
# [14] = tested on: Staphylococcus epidermidis; assay: Antibacterial activity against Staphylococcus epidermidis CIP 53124 after 18 hrs by agar dilution method; conditions: CIP 53124, 18 h; method in brief: as §1
# Enterococcus faecium [15] = assay: Antibacterial activity against Enterococcus faecium N733 after 18 hrs by agar dilution method; conditions: N733, 18 h; method in brief: as §1
# Staphylococcus aureus [16] = assay: Antibacterial activity against Staphylococcus aureus CIP 483 after 18 hrs by agar dilution method; conditions: CIP 483, 18 h; method in brief: as §1
# Enterococcus durans = assay: Antibacterial activity against Enterococcus durans CIP 104999 after 18 hrs by agar dilution method; conditions: CIP 104999, 18 h; method in brief: as §1
# [17] = tested on: Staphylococcus haemolyticus; assay: Antibacterial activity against Staphylococcus haemolyticus CIP 8156 after 18 hrs by agar dilution method; conditions: CIP 8156, 18 h; method in brief: as §1
# Enterococcus faecium [18] = assay: Antibacterial activity against Enterococcus faecium N823 after 18 hrs by agar dilution method; conditions: N823, 18 h; method in brief: as §1
# Enterococcus faecalis [19] = assay: Antibacterial activity against Enterococcus faecalis N491 after 18 hrs by agar dilution method; conditions: N491, 18 h; method in brief: as §1
# Staphylococcus aureus [20] = assay: Antibacterial activity against Staphylococcus aureus CIP 53156 after 18 hrs by agar dilution method; conditions: CIP 53156, 18 h; method in brief: as §1
# Listeria monocytogenes [21] = assay: Antibacterial activity against Listeria monocytogenes N836 after 18 hrs by agar dilution method; conditions: N836, 18 h; method in brief: as §1
# Bacillus cereus [22] = assay: Antibacterial activity against Bacillus cereus CIP 6624 after 18 hrs by agar dilution method; conditions: CIP 6624, 18 h; method in brief: as §1
# [23] = tested on: Staphylococcus lugdunensis; assay: Antibacterial activity against Staphylococcus lugdunensis ATCC 43809 after 18 hrs by agar dilution method; conditions: ATCC 43809, 18 h; method in brief: as §1
# Enterococcus faecium [24] = assay: Antibacterial activity against Enterococcus faecium CIP 103014 after 18 hrs by agar dilution method; conditions: CIP 103014, 18 h; method in brief: as §1
# Staphylococcus aureus [25] = assay: Antibacterial activity against Staphylococcus aureus CRBIP 2121 after 18 hrs by agar dilution method; conditions: CRBIP 2121, 18 h; method in brief: as §1
# Staphylococcus aureus [26] = assay: Antibacterial activity against Staphylococcus aureus ATCC 9144 oxford after 18 hrs by agar dilution method; method in brief: as §1
# Enterococcus faecalis [27] = assay: Antibacterial activity against Enterococcus faecalis CIP 104676 after 18 hrs by agar dilution method; conditions: CIP 104676, 18 h; method in brief: as §1
# [28] = tested on: Enterococcus casseliflavus; assay: Antibacterial activity against Enterococcus casseliflavus CIP 103018 after 18 hrs by agar dilution method; conditions: CIP 103018, 18 h; method in brief: as §1
# [29] = tested on: Staphylococcus saprophyticus; assay: Antibacterial activity against Staphylococcus saprophyticus E260 after 18 hrs by agar dilution method; conditions: E260, 18 h; method in brief: as §1
# Corynebacterium striatum = assay: Antibacterial activity against Corynebacterium striatum N840 after 18 hrs by agar dilution method; conditions: N840, 18 h; method in brief: as §1
# Enterococcus faecalis [30] = assay: Antibacterial activity against Enterococcus faecalis CIP 103214 after 18 hrs by agar dilution method; conditions: CIP 103214, 18 h; method in brief: as §1
# Enterococcus avium = assay: Antibacterial activity against Enterococcus avium CIP 104053 after 18 hrs by agar dilution method; conditions: CIP 104053, 18 h; method in brief: as §1
# Enterococcus faecium [31] = assay: Antibacterial activity against Enterococcus faecium CIP 107387 after 18 hrs by agar dilution method; conditions: CIP 107387, 18 h; method in brief: as §1
# Listeria innocua = assay: Antibacterial activity against Listeria innocua E044 after 18 hrs by agar dilution method; conditions: E044, 18 h; method in brief: as §1
# Enterococcus gallinarum [32] = assay: Antibacterial activity against Enterococcus gallinarum N489 after 18 hrs by agar dilution method; conditions: N489, 18 h; method in brief: as §1
# Staphylococcus aureus [33] = assay: Antibacterial activity against Staphylococcus aureus CIP 5710 after 18 hrs by agar dilution method; conditions: CIP 5710, 18 h; method in brief: as §1
# Enterococcus faecium [34] = assay: Antibacterial activity against Enterococcus faecium N507 after 18 hrs by agar dilution method; conditions: N507, 18 h; method in brief: as §1
# Enterococcus faecalis [35] = assay: Antibacterial activity against Enterococcus faecalis N520 after 18 hrs by agar dilution method; conditions: N520, 18 h; method in brief: as §1
# [36] = tested on: Enterococcus casseliflavus; assay: Antibacterial activity against Enterococcus casseliflavus N487 after 18 hrs by agar dilution method; conditions: N487, 18 h; method in brief: as §1
# [37] = tested on: Staphylococcus intermedius; assay: Antibacterial activity against Staphylococcus intermedius N987 after 18 hrs by agar dilution method; conditions: N987, 18 h; method in brief: as §1
# Staphylococcus aureus [38] = assay: Antibacterial activity against Staphylococcus aureus ATCC 25923 after 18 hrs by agar dilution method; conditions: ATCC 25923, 18 h; method in brief: as §1
# Streptococcus agalactiae = assay: Antibacterial activity against Streptococcus agalactiae CIP 103227 after 18 hrs by agar dilution method; conditions: ATCC 13813, 18 h; method in brief: as §1
compound,measurement,setting,value
O=C(N[C@H](CO)[C@H](O)c1ccc([N+](=O)[O-])cc1)C(Cl)Cl [CHLORAMPHENICOL],MIC,Enterococcus faecium [1],12 µM
same,MIC,Enterococcus gallinarum [2],25 µM
same,MIC,Staphylococcus aureus [3],25 µM
same,MIC,Staphylococcus aureus [4],12 µM
same,MIC,Bacillus cereus [5],6 µM
same,MIC,Listeria monocytogenes [6],12 µM
same,MIC,Bacillus cereus [7],6 µM
same,MIC,Listeria monocytogenes [8],25 µM
same,MIC,Listeria monocytogenes [9],25 µM
same,MIC,Enterococcus gallinarum [10],12 µM
same,MIC,[11],25 µM
same,MIC,Enterococcus faecalis [12],25 µM
same,MIC,Bacillus spizizenii,12 µM
same,MIC,Bacillus cereus [13],6 µM
same,MIC,Enterococcus hirae,12 µM
same,MIC,Mammaliicoccus sciuri,12 µM
same,MIC,[14],6 µM
same,MIC,Enterococcus faecium [15],12 µM
same,MIC,Staphylococcus aureus [16],12 µM
same,MIC,Enterococcus durans,12 µM
same,MIC,[17],6 µM
same,MIC,Enterococcus faecium [18],25 µM
same,MIC,Enterococcus faecalis [19],12 µM
same,MIC,Staphylococcus aureus [20],12 µM
same,MIC,Listeria monocytogenes [21],12 µM
same,MIC,Bacillus cereus [22],6 µM
same,MIC,[23],12 µM
same,MIC,Enterococcus faecium [24],25 µM
same,MIC,Staphylococcus aureus [25],12 µM
same,MIC,Staphylococcus aureus [26],12 µM
same,MIC,Enterococcus faecalis [27],200 µM
same,MIC,[28],25 µM
same,MIC,[29],25 µM
same,MIC,Corynebacterium striatum,50 µM
same,MIC,Enterococcus faecalis [30],25 µM
same,MIC,Enterococcus avium,12 µM
same,MIC,Enterococcus faecium [31],12 µM
same,MIC,Listeria innocua,12 µM
same,MIC,Enterococcus gallinarum [32],12 µM
same,MIC,Staphylococcus aureus [33],12 µM
same,MIC,Enterococcus faecium [34],25 µM
same,MIC,Enterococcus faecalis [35],200 µM
same,MIC,[36],25 µM
same,MIC,[37],25 µM
same,MIC,Staphylococcus aureus [38],25 µM
same,MIC,Streptococcus agalactiae,3 µM
